Here are results for three compounds from ChEMBL document CHEMBL1782036, “Atovaquone derivatives as potent cytotoxic and apoptosis inducing agents” (Bioorg Med Chem Lett, 2009).

pIC50: −log10 of the molar value. Activity calls are given as the source filed them. No cut-off for these calls is given here.

One may read the pIC50 as −log10 of the IC50, conventionally taken in molar units. A low value points to a high IC50.

Test [1] deals with DU-145. Put plainly: Growth inhibition of human DU145 cells after 72 hrs by MTT assay. The settings on record: DU-145, 72 h. In kind it is functional, cell-based. Put shortly:
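Du145 human prostate carcinoma cells were screened by MTT cell-growth inhibition assay. IC50 values are means of three experiments.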
(Formazan colour is commonly taken as a measure of viable cells.)

Test [2] deals with DU-145. Put plainly: Induction of apoptosis in human DU145 cells at 10 uM after 72 hrs by AnnexinV conjugated 7- AAD staining by flow cytometry. The test is classed as functional, cell-based. Summed up: (§1)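 Du145 cells were treated for 72 h and stained with Annexin V conjugate plus 7-AAD. Flow cytometry read PS externalization and membrane integrity, scoring cells as live (double negative), early apoptotic, or late apoptotic/necrotic (double positive). Untreated cells served as the control.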
A general note: In flow cytometry, cells or beads pass a laser one at a time.

In a further test the test system is IMR-90. Put plainly: Antiproliferative activity against human IMR90 cells after 72 hrs by MTT assay. In kind it is cell-based. The settings on record: IMR-90, 72 h.
Another test has as its system A549. The test is described as follows: Antiproliferative activity against human A549 cells after 72 hrs by MTT assay. In kind it is functional, cell-based. Conditions: A549, 72 h.
The next test deals with HeLa. Put plainly: Antiproliferative activity against human HeLa cells after 72 hrs by MTT assay. In kind it is functional, cell-based.
A further test concerns HepG2. Put plainly: Antiproliferative activity against human HepG2 cells after 72 hrs by MTT assay. In kind it is functional, cell-based. The settings on record: HepG2, 72 h.
A further test concerns HT-1080. The test is described as follows: Antiproliferative activity against human HT1080 cells after 72 hrs by MTT assay. In kind it is functional, cell-based. Conditions: HT-1080, 72 h.
For a further test, the system named is HT-29. Put plainly: Antiproliferative activity against human HT-29 cells after 72 hrs by MTT assay. In kind it is functional, cell-based. Conditions: HT-29, 72 h.
A further test concerns KB. Put plainly: Antiproliferative activity against human KB cells after 72 hrs by MTT assay. The test is classed as functional, cell-based.
Test [3] in a line: Antiproliferative activity against human L78 cells after 72 hrs by MTT assay. Conditions: L78, 72 h. The test is classed as functional, cell-based.
A further test deals with MCF7. The test is described as follows: Antiproliferative activity against human MCF7 cells after 72 hrs by MTT assay. The test is classed as functional, cell-based. Conditions: MCF7, 72 h.
The subject of another test is MOLT-4. Put plainly: Antiproliferative activity against human MOLT4 cells after 72 hrs by MTT assay. In kind it is functional, cell-based. The settings on record: MOLT-4, 72 h.
Another test deals with OS-RC-2. Put plainly: Antiproliferative activity against human OS-RC2 cells after 72 hrs by MTT assay. The settings on record: OS-RC-2, 72 h. The test is classed as functional, cell-based.
For another test, the system named is SGC-7901. Put plainly: Antiproliferative activity against human SGC7901 cells after 72 hrs by MTT assay. The test is classed as functional, cell-based. The settings on record: SGC-7901, 72 h.
A further test concerns U-251. The test is described as follows: Antiproliferative activity against human U251 cells after 72 hrs by MTT assay. In kind it is functional, cell-based. The settings on record: U-251, 72 h.
Test [4] has as its system DU-145. Put plainly: Induction of apoptosis in human DU145 cells at 5 uM after 72 hrs by AnnexinV conjugated 7- AAD staining by flow cytometry. In kind it is functional, cell-based. Put shortly:
as §1

The subject of test [5] is DU-145. The test is described as follows: Induction of apoptosis in human DU145 cells assessed as caspase-9 activation at 1 to 10 uM after 24 hrs by Western blot analysis. In kind it is functional, cell-based. Put shortly: (§2)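 Du145 lysates from dose-ranging treatment were analysed by Western blot for activation of caspase 9 and caspase 3.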
Test [6] concerns DU-145. Put plainly: Induction of apoptosis in human DU145 cells assessed as caspase-3 activation at 1 to 10 uM after 24 hrs by Western blot analysis. The test is classed as functional, cell-based. Put shortly:
as §2

Test [7] deals with DU-145. The test is described as follows: Induction of chromatin condensation in human DU145 cells at 20 uM by Hoechst 33342 staining by fluorescent microscopy. The test is classed as functional, cell-based. Put shortly: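 Du145 cells were exposed for 24 h, with 0.2% DMSO as the vehicle control. Nuclei were stained with Hoechst 33342 and viewed by fluorescence microscopy at 100× for chromatin condensation and nuclear shrinkage.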

For test [8], the system named is DU-145. Put plainly: Induction of apoptosis in human DU145 cells at 10 uM assessed as live cell level after 72 hrs by AnnexinV conjugated 7- AAD staining by flow cytometry. The test is classed as functional. Summed up: as §1
Test [9] concerns DU-145. The test is described as follows: Induction of apoptosis in human DU145 cells at 10 uM assessed as early apoptosis level after 72 hrs by AnnexinV conjugated 7- AAD staining by flow cytometry. In kind it is functional. Put shortly: as §1
Test [10] deals with DU-145. The test is described as follows: Induction of apoptosis in human DU145 cells at 10 uM assessed as dead cell level after 72 hrs by AnnexinV conjugated 7- AAD staining by flow cytometry. The test is classed as functional. Summed up:
(§3)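 Du145 human prostate carcinoma cells exposed to compound for 72 h, then stained with Annexin V and 7-AAD and analysed by flow cytometry. Annexin V detects phosphatidylserine externalised to the outer membrane leaflet, and 7-AAD enters only membrane-compromised cells. Dead cells were those positive for both stains. Untreated cells served as control.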

Test [11] concerns DU-145. Put plainly: Induction of apoptosis in human DU145 cells at 5 uM assessed as live cell level after 72 hrs by AnnexinV conjugated 7- AAD staining by flow cytometry. In kind it is functional. Put shortly: as §1
In test [12] the test system is DU-145. The test is described as follows: Induction of apoptosis in human DU145 cells at 5 uM assessed as early apoptosis level after 72 hrs by AnnexinV conjugated 7- AAD staining by flow cytometry. The test is classed as functional. Summed up: as §1
Test [13] has as its system DU-145. The test is described as follows: Induction of apoptosis in human DU145 cells at 5 uM assessed as late apoptosis/ necrotic cells level after 72 hrs by AnnexinV conjugated 7- AAD staining by flow cytometry. In kind it is functional. Summed up: as §1
In test [14] the test system is DU-145. The test is described as follows: Induction of apoptosis in human DU145 cells at 5 uM assessed as dead cell level after 72 hrs by AnnexinV conjugated 7- AAD staining by flow cytometry. In kind it is functional. Summed up:
as §3

The test system of test [15] is DU-145. Put plainly: Induction of apoptosis in human DU145 cells at 10 uM assessed as late apoptosis/ necrotic cells level after 72 hrs by AnnexinV conjugated 7- AAD staining by flow cytometry. The test is classed as functional. Put shortly: as §1

In the case of `O=C1C=C(N2CCN(c3ccccc3)CC2)C(=O)c2c(O)cccc21`, the pIC50 was 5.55 with DU-145 [1]; below 4.30 in the test on IMR-90; 5.38 in the test with A549; 5.16 in the test with HeLa; 5.27 in the test with HepG2; 5.09 in the test with HT-1080. The pIC50 was 5.54 with HT-29; 5.15 with KB; 5.44 in [3]; 5.28 with MCF7; below 4.30 in the test with MOLT-4; 5.82 with OS-RC-2. The pIC50 with SGC-7901 is 5.43; with U-251 it was 5.21. Moreover, the result with DU-145 [2], in the test on DU-145 [4] and in the test on DU-145 [7] was Active. The Activity entry was “Dose-dependent effect” in the test with DU-145 [5]; “Dose-dependent effect” in the test with DU-145 [6]; 2.8% in the test with DU-145 [8]; 37.6% in the test with DU-145 [9]; 58% with DU-145 [10].

Take `Cc1ccccc1C1CCN(C2=CC(=O)c3cccc(O)c3C2=O)CC1`: the pIC50 with DU-145 [1] was 5.60; in the test on IMR-90 it was below 4.30; in the test on A549, 5.28; with HeLa, 5.01; in the test with HepG2, 4.78; in the test on HT-1080, below 4.30. In addition, the pIC50 was 5.17 in the test with HT-29; 5.36 in the test on KB; 5.36 in [3]; 5.05 with MCF7; below 4.30 in the test on MOLT-4; 5.49 with OS-RC-2. Also, the results for the pIC50 in the test with SGC-7901 and in the test with U-251 were 5.41 and 4.52, respectively. Further, the Activity with DU-145 [11] came to 51.4%; in the test on DU-145 [12] it was 10.31%; with DU-145 [13], 34.39%; in the test with DU-145 [14], 3.9%; with DU-145 [8], 0.96%; in the test with DU-145 [9] it was 14.31%. Also, the Activity was determined as 84.32% with DU-145 [15] and 0.42% with DU-145 [10].

On to `Cc1ccccc1N1CCN(C2=CC(=O)c3cccc(O)c3C2=O)CC1`, for which the pIC50 was 5.64 in the test with DU-145 [1]; below 4.30 in the test with IMR-90; 5.28 with A549; 5.14 with HeLa; 4.99 with HepG2; 4.96 in the test on HT-1080. Also, the negative-log IC50 (pIC50) with HT-29 was 5.55; with KB, 5.18; in [3], 4.82; in the test on MCF7 it was 5.01; in the test on MOLT-4 it was below 4.30; with OS-RC-2, 5.36. The figures for the pIC50 in the test with SGC-7901 and in the test with U-251 were 5.28 and 4.99, respectively. For the same compound, the Activity was 69.54% in the test with DU-145 [11]; 3.89% with DU-145 [12]; 15.49% in the test on DU-145 [13]; 11.08% with DU-145 [14]; 18.75% in the test on DU-145 [8]; 18.28% with DU-145 [9]. In addition, the results for the Activity in the test with DU-145 [15] and with DU-145 [10] were 59.33% and 3.64%, respectively.
